Holding throughout (format): functional, organism-based
Holding throughout (settings): 168 h

The test system of experiment [1] is Mycobacterium tuberculosis. Put plainly: Antimycobacterial activity against Rifampicin-resistant Mycobacterium tuberculosis expressing rpoB+ assessed as bacterial growth inhibition measured after 1 week by MABA assay. The procedure, abridged:
(§1)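 Colonies grown on 7H10+OADC agar at 37 °C, then to mid-log in 7H9+OADC; about 4×10^5 CFU/mL inoculated into 7H9 with escalating compound concentrations. Incubated 37 °C for 1 week, then resazurin (0.6 mM in PBS) mixed 8:5 with 20 % Tween 80 was added and incubated overnight at 37 °C. Fluorescent resorufin read-out gave IC50.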
For orientation: Resazurin is reduced to fluorescent resorufin, in cell work by metabolically active cells.

For experiment [2], the system named is Mycobacterium tuberculosis. Put plainly: Antimycobacterial activity against INH-resistant Mycobacterium tuberculosis expressing katG+ assessed as bacterial growth inhibition measured after 1 week by MABA assay. A digest of the protocol:
as §1

The subject of experiment [3] is Mycobacterium tuberculosis. Put plainly: Antimycobacterial activity against INH-resistant Mycobacterium tuberculosis expressing inhA+ assessed as bacterial growth inhibition measured after 1 week by MABA assay. The procedure, abridged: as §1

For orientation: IC50 means the concentration that inhibits the measured activity by half. With `CCOC(=O)COc1cc(OC)c2c(c1)[n+]([O-])c1ccccc1[n+]2[O-]`, the IC50 in experiment [1], in experiment [2] and in experiment [3] was 0.25 µM throughout.
Take `CCOCOc1cc(OC)c2c(c1)[n+]([O-])c1ccccc1[n+]2[O-]`: the IC50 in experiment [1] was 0.0312 µM; in experiment [2], 0.0625 µM; in experiment [3], 0.0312 µM.
Turning to `COc1cccc2c1[n+]([O-])c1ccccc1[n+]2[O-]`, the IC50 in experiment [1], in experiment [2] and in experiment [3] was 0.125 µM throughout.
Consider `COCOc1cc(O)c2c(c1)[n+]([O-])c1ccccc1[n+]2[O-]`, for which the IC50 in experiment [1], in experiment [2] and in experiment [3] was 0.125 µM in each case.
Consider `[O-][n+]1c2ccccc2[n+]([O-])c2c(O)cccc21`, for which the IC50 in experiment [2] came out at 0.05 µM.
Regarding `COc1cccc2c1[n+]([O-])c1cccc(O)c1[n+]2[O-]`, the IC50 in experiment [1], in experiment [2] and in experiment [3] was 0.0625 µM in each case.
With `COc1cc(OC(C)=O)c2c(c1)[n+]([O-])c1ccccc1[n+]2[O-]`, the results for the IC50 in experiment [1], in experiment [2] and in experiment [3] were 0.25 µM, 0.125 µM and 0.125 µM, respectively.
For the compound `CC(=O)Oc1cc(O)c2c(c1)[n+]([O-])c1ccccc1[n+]2[O-]`, the IC50 in experiment [1] was determined as 1 µM; in experiment [2], 1 µM; in experiment [3], 0.5 µM.
Turning to `[O-][n+]1c2ccccc2[n+]([O-])c2c(O)cc(O)cc21`, the IC50 in experiment [1] came out at 1 µM; in experiment [2], 0.5 µM; in experiment [3], 0.125 µM.
Consider `CCOc1cc(O)c2c(c1)[n+]([O-])c1ccccc1[n+]2[O-]`, for which the figures for the IC50 in experiment [1], in experiment [2] and in experiment [3] were 0.0625 µM, 0.0625 µM and 0.004 µM, respectively.
Take `COc1cc(OC)c2c(c1)[n+]([O-])c1ccccc1[n+]2[O-]`: the IC50 in experiment [1], in experiment [2] and in experiment [3] was 0.125 µM in each case.
In the case of `[O-][n+]1c2cccc(O)c2[n+]([O-])c2cccc(O)c21`, in experiment [2], the concentration for half-maximal inhibition (IC50) was determined as 0.07 µM.
Take `CCOCOc1cc(O)c2c(c1)[n+]([O-])c1ccccc1[n+]2[O-]`: the half-maximal inhibitory concentration (IC50) stood at 0.0312 µM in experiment [1], 0.0625 µM in experiment [2] and 0.004 µM in experiment [3].
`CCOC(=O)COc1cc(O)c2c(c1)[n+]([O-])c1ccccc1[n+]2[O-]`: the IC50 was found to be 0.25 µM in experiment [1], 0.25 µM in experiment [2] and 0.0625 µM in experiment [3].
For the compound `COc1cc(O)c2c(c1)[n+]([O-])c1ccccc1[n+]2[O-]`, the values for the IC50 in experiment [1], in experiment [2] and in experiment [3] were 0.0625 µM, 0.0625 µM and 0.016 µM, respectively.

These data come from ChEMBL document CHEMBL6153049, “Functionalized regioisomers of the natural product phenazines myxin and iodinin as potent inhibitors of Mycobacterium tuberculosis and human acute myeloid leukemia cells” (Eur J Med Chem, 2025).
